Key:
[1] = Selectivity index, ratio of CC50 for human HepG2 cells to IC50 for Leishmania donovani MHOM/IN/00/DEVI; assay type: functional
How it was run: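 SI = HepG2 CC50 / L. donovani IC50.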

[2] = system: Leishmania donovani; experiment: Antimicrobial activity against Leishmania donovani MHOM/IN/00/DEVI promastigotes after 72 hrs by MTT assay; assay type: functional, organism-based
How it was run: (§1)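 Log-phase promastigotes in Schneider's medium with 20% FCS, 2 mM L-glutamine and penicillin/streptomycin, at 10⁶ parasites/mL. Compound dilutions run in duplicate, final DMSO <0.5%, 72 h at 27 °C. MTT 0.5 mg/mL for 6 h at 27 °C, formazan dissolved in DMSO, A570.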

[3] = Selectivity index, ratio of CC50 for mouse J774.1 cells to IC50 for Leishmania donovani MHOM/IN/00/DEVI; assay type: functional
[4] = (§2) Cytotoxicity against human HepG2 cells after 72 hrs by MTT assay; assay type: cell-based; settings: HepG2 cells
How it was run: (§3)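 Cells plated in RPMI with 10% FCS, L-glutamine and penicillin/streptomycin, 24 h at 37 °C, 6% CO2. Compound dilutions then added for 72 h. MTT 0.5 mg/mL in PBS for 2 h, formazan dissolved in DMSO, A570 with 630 nm reference. Viability taken as % of untreated control. Doxorubicin served as positive control. CC50 from the dose-response curve.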

[5] = Cytotoxicity against mouse J774.1 cells after 72 hrs by MTT assay; assay type: cell-based; settings: for CC50 at 72 h: J774.1 cells; for CC50: j774.1, 72 h; how it was run: as §3
[6] = system: HepG2; experiment: as §2; assay type: cell-based; settings: hepg2, 72 h; how it was run: as §3
[7] = system: Leishmania infantum; experiment: Antimicrobial activity against Leishmania infantum MCAN/ES/98/LLM-877 promastigotes after 72 hrs by MTT assay; assay type: functional, organism-based; settings: MCAN/ES/98/LLM-877, 72 h; how it was run: as §1
[8] = system: Leishmania donovani; experiment: Antimicrobial activity against Leishmania donovani MHOM/IN/00/DEVI amastigotes infected in mouse J774.1 cells after 120 hrs by microscopic analysis; assay type: functional, organism-based; settings: J774.1, 120 h
How it was run: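 J774A.1 macrophages seeded at 5x10⁴ cells/mL, 24 h at 37 °C, 6% CO2. L. donovani promastigotes acidified 24 h at 27 °C in Schneider 20% FCS pH 5.4, then used to infect at 10:1 for 24 h. Compounds added in duplicate, final DMSO <0.5%, 120 h at 37 °C. Cells methanol-fixed and Giemsa-stained, ≥200 cells counted for % infected. IC50 by non-linear regression, mean of three independent experiments.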

[9] = system: Plasmodium falciparum; experiment: Antiplasmodial activity against Plasmodium falciparum K1 infected in human erythrocytes after 72 hrs by SYBR Green I fluorescence assay; assay type: functional, organism-based; settings: K1, 72 h
How it was run: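 K1 strain, resistant to chloroquine, pyrimethamine and proguanil, grown in A+ human erythrocytes with RPMI 1640, HEPES, NaHCO3 and 10% A+ serum. Rings synchronized with 5% sorbitol. Compounds tested at 2% hematocrit and 1% parasitaemia, 72 h at 37 °C in 5% O2, 5% CO2, in triplicate. DNA read by SYBR Green I lysis, 15 min, ex 497/em 520 nm. IC50 from three independent experiments.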

[10] = Leishmania donovani, MHOM/IN/00/DEVI, 72 h, read-out: IC50

SMILES | Ratio CC50/IC50 [1] | IC50 [2, 10] [µM] | Ratio CC50/IC50 [3] | CC50 at 72 h [4] [µM] | CC50 at 72 h [5] [µM] | IC50 [2] | CC50 [6] | CC50 [5] | IC50 [7] [µM] | IC50 [8] [µM] | IC50 [9] [µM]
Cc1ccc(S(=O)(=O)Cc2cn3cc(Br)ccc3n2)cc1 | <0.6 | > 50 | <0.4 | 28.9 | 20.9 | – | – | – | – | – | –
O=[N+]([O-])c1c(CS(=O)(=O)c2ccccc2)nc2ccc(-c3ccc4ccccc4c3)cn12 | – | – | – | – | – | ND(Insoluble) | ND(Insoluble) | ND(Insoluble) | – | – | –
Cc1nc2ccccn2c1[N+](=O)[O-] | – | > 50 | – | > 100 | > 100 | – | – | – | – | – | –
O=[N+]([O-])c1c(CS(=O)(=O)c2ccc(Cl)cc2)nc2ccc(Br)cn12 | 0.12 | 45.4 | 1.1 | 5.5 | 51.1 | – | – | – | – | – | –
O=[N+]([O-])c1c(CS(=O)(=O)c2ccc(I)cc2)nc2ccc(Br)cn12 | <0.4 | > 50 | <0.3 | 20.3 | 16.2 | – | – | – | – | – | –
Cc1ccccc1-c1ccc2nc(CS(=O)(=O)c3ccccc3)c([N+](=O)[O-])n2c1 | – | > 10 | <0.5 | > 9.4 | 5 | – | – | – | – | – | –
O=[N+]([O-])c1c(CS(=O)(=O)c2ccccc2)nc2ccc(-c3cccc(C(F)(F)F)c3)cn12 | – | – | – | – | – | ND(Insoluble) | ND(Insoluble) | ND(Insoluble) | – | – | –
C[C@@H]1[C@H](O)[C@@H](C)/C=C/C=C/C=C/C=C/C=C/C=C/C=C/[C@H](O[C@@H]2O[C@H](C)[C@@H](O)[C@H](N)[C@@H]2O)C[C@@H]2O[C@](O)(C[C@@H](O)C[C@@H](O)[C@H](O)CC[C@@H](O)C[C@@H](O)CC(=O)O[C@H]1C)C[C@H](O)[C@H]2C(=O)O [AMPHOTERICIN B] | – | – | – | – | 3.1 | – | – | – | 0.04 | 0.07 | –
O=[N+]([O-])c1c(CS(=O)(=O)c2ccccc2)nc2ccc(I)cn12 | >7.9 | 12.6 | 2.1 | > 100 | 27 | – | – | – | – | – | –
Cc1ccc(S(=O)(=O)Cc2nc3ccc(Cl)cn3c2[N+](=O)[O-])cc1 | – | > 50 | – | > 100 | > 94 | – | – | – | – | – | –
COc1cccc2c1C(=O)c1c(O)c3c(c(O)c1C2=O)C[C@@](O)(C(=O)CO)C[C@@H]3O[C@H]1C[C@H](N)[C@H](O)[C@H](C)O1 [DOXORUBICIN] | – | – | – | – | 0.02 | – | – | – | – | – | –
O=S(=O)(Cc1cn2cc(I)ccc2n1)c1ccc(Cl)cc1 | <0.8 | > 50 | <0.8 | 39.1 | 44.2 | – | – | – | – | – | –
O=S(=O)(Cc1cn2cc(Br)ccc2n1)c1ccc(Cl)cc1 | <0.5 | > 50 | <0.9 | 23 | 43.9 | – | – | – | – | – | –
COc1cc(-c2ccc3nc(CS(=O)(=O)c4ccccc4)c([N+](=O)[O-])n3c2)cc(OC)c1OC | <0.7 | > 50 | <0.1 | 34.7 | 5 | – | – | – | – | – | –
O=S(=O)(Cc1cn2ccccc2n1)c1ccccc1 | – | > 50 | – | > 100 | > 100 | – | – | – | – | – | –
O=S(=O)(Cc1cn2cc(I)ccc2n1)c1ccccc1 | <0.1 | > 50 | <0.1 | 5 | 5.2 | – | – | – | – | – | –
ClCc1cn2ccccc2n1 | – | > 50 | – | > 100 | > 100 | – | – | – | – | – | –
O=[N+]([O-])c1cnc2ccccn12 | – | > 50 | – | > 100 | > 100 | – | – | – | – | – | –
O=S(=O)(Cc1cn2cc(Cl)ccc2n1)c1ccccc1 | <0.3 | > 50 | <0.3 | 16.5 | 13.3 | – | – | – | – | – | –
O=[N+]([O-])c1c(CCl)nc2ccc(Br)cn12 | 1.6 | 9.6 | 0.5 | 15.6 | 4.9 | – | – | – | – | – | –
Cc1ccc(S(=O)(=O)Cc2nc3ccc(Br)cn3c2[N+](=O)[O-])cc1 | 0.13 | 44.1 | 1 | 5.9 | 44.3 | – | – | – | – | – | –
Cc1ccc(S(=O)(=O)Cc2nc3ccc(I)cn3c2[N+](=O)[O-])cc1 | >1.3 | 39.2 | 0.9 | > 50 | 34.8 | – | – | – | – | – | –

SMILES | Ratio CC50/IC50 [1] | IC50 [2, 10] [µM] | Ratio CC50/IC50 [3] | CC50 at 72 h [4] [µM] | CC50 at 72 h [5] [µM] | IC50 [2] | CC50 [6] | CC50 [5] | IC50 [7] [µM] | IC50 [8] [µM] | IC50 [9] [µM]
CS(=O)(=O)Cc1nc2ccc(Br)cn2c1[N+](=O)[O-] | – | > 50 | – | > 100 | > 100 | – | – | – | – | – | –
O=[N+]([O-])c1c(CSc2ccccc2)nc2ccc(Br)cn12 | <0.05 | > 10 | – | 0.53 | > 6 | – | – | – | – | – | –
O=[N+]([O-])c1c(CS(=O)(=O)c2ccc(F)cc2)nc2ccc(Br)cn12 | – | > 50 | – | > 100 | > 92.8 | – | – | – | – | – | –
O=[N+]([O-])c1c(CS(=O)(=O)c2ccc(Cl)cc2)nc2ccc(Cl)cn12 | 1.1 | 23 | 1.8 | > 25 | 42.4 | – | – | – | – | – | –
O=C1C(O)=C([C@H]2CC[C@H](c3ccc(Cl)cc3)CC2)C(=O)c2ccccc21 [ATOVAQUONE] | – | – | – | – | – | – | – | – | – | – | 0.0015
O=S(=O)(Cc1cn2cc(Cl)ccc2n1)c1ccc(Cl)cc1 | <1.4 | > 50 | <1.3 | 71.5 | 68.7 | – | – | – | – | – | –
O=[N+]([O-])c1c(CS(=O)(=O)c2ccc(Br)cc2)nc2ccc(Br)cn12 | 1.6 | 24.3 | 1.1 | 39 | 28.2 | – | – | – | – | – | –
O=[N+]([O-])c1c(CS(=O)(=O)c2ccc(Cl)cc2)nc2ccc(I)cn12 | >1.7 | 29.1 | 1.5 | > 50 | 43.6 | – | – | – | – | – | –
O=[N+]([O-])c1c(CS(=O)(=O)c2ccc(-c3ccccc3)cc2)nc2ccc(Br)cn12 | – | > 50 | <1.1 | > 100 | 54.4 | – | – | – | – | – | –
c1ccn2ccnc2c1 | – | > 50 | – | > 100 | > 100 | – | – | – | – | – | –
Cc1ccc(S(=O)(=O)Cc2cn3cc(Cl)ccc3n2)cc1 | 2 | 33.5 | 0.9 | 68.3 | 33.3 | – | – | – | – | – | –
O=[N+]([O-])c1c(CS(=O)(=O)c2ccccc2)nc2ccc(Cl)cn12 | >5.5 | 18.2 | >5.5 | > 100 | > 100 | – | – | – | – | – | –
CCCCCCCCCCCCCCCCOP(=O)([O-])OCC[N+](C)(C)C [MILTEFOSINE] | – | – | – | – | 94.6 | – | – | – | – | 6.8 | –
O=[N+]([O-])c1c(CCl)nc2ccccn12 | 0.6 | 15.1 | 0.3 | 8.7 | 4.8 | – | – | – | – | – | –
O=S(=O)(Cc1cn2cc(Br)ccc2n1)c1ccccc1 | 0.15 | > 50 | <0.1 | 7.3 | 6.4 | – | – | – | – | – | –
Cc1ccc(S(=O)(=O)Cc2cn3cc(I)ccc3n2)cc1 | – | > 50 | <0.5 | > 12.5 | 25 | – | – | – | – | – | –
COc1ccc(S(=O)(=O)Cc2nc3ccc(Br)cn3c2[N+](=O)[O-])cc1 | – | > 50 | – | > 100 | > 92.5 | – | – | – | – | – | –
O=[N+]([O-])c1c(CS(=O)(=O)c2ccc(C(F)(F)F)cc2)nc2ccc(Br)cn12 | <0.6 | > 50 | – | 31.7 | > 25 | – | – | – | – | – | –
O=[N+]([O-])c1c(CS(=O)(=O)c2ccccc2)nc2ccccn12 | – | > 50 | – | > 62.5 | > 100 | – | – | – | – | – | –
ClCc1cn2cc(Br)ccc2n1 | – | > 50 | <1.4 | > 100 | 68.4 | – | – | – | – | – | –
O=[N+]([O-])c1c(CS(=O)(=O)c2ccccc2)nc2ccc(Br)cn12 | >7.1 | 14 | 2.5 | > 100 | 34.3 | – | – | – | > 25 | > 25 | 41.2
N=C(N)c1ccc(OCCCCCOc2ccc(C(=N)N)cc2)cc1 [PENTAMIDINE] | 0.4 | – | 0.1 | – | 1 | – | – | – | – | > 20 | –

— ChEMBL document CHEMBL2440016, “Targeting the human parasite Leishmania donovani: discovery of a new promising anti-infectious pharmacophore in 3-nitroimidazo[1,2-a]pyridine series” (Bioorg Med Chem, 2013)
